Data published in ChEMBL document CHEMBL4689842, “EUbOPEN Chemogenomics Library wave 1” (2021).

Tested on: HEK-293T
Test: Multiplex assay against HEK293T;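 on Population Tubulin-Different-Phenotype (%): share of the cells with healthy nuclei that show this phenotype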
Type: toxicity, cell-based
Details: human
Procedure, shortened: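 Hoechst33342, BioTracker Green Microtubule Cytoskeleton Dye, MitoTracker Red and Annexin V Alexa Fluor 680 were added to live cells at seeding, and imaging on a CQ1 microscope at 37°C and 5% CO2 followed compound addition. Gating by CellPathfinder machine learning separated cells into Hoechst high-intensity objects or normal cells, then normal cells into healthy, pyknosed or fragmented nuclei, then pyknosed cells into mitotic or apoptotic. Per cents of healthy-nucleus cells are reported for the tubulin, mitochondrial-mass and membrane-permeability phenotypes.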

[1] = 12 h, 1 µM, compound concentration 1 uM, replicate 1
[2] = 12 h, 1 µM, compound concentration 1 uM, replicate 2
[3] = 12 h, 10 µM, compound concentration 10 uM, replicate 1
[4] = 12 h, 10 µM, compound concentration 10 uM, replicate 2
[5] = 24 h, 1 µM, compound concentration 1 uM, replicate 1
[6] = 24 h, 1 µM, compound concentration 1 uM, replicate 2
[7] = 24 h, 10 µM, compound concentration 10 uM, replicate 1
[8] = 24 h, 10 µM, compound concentration 10 uM, replicate 2

SMILES: CCOc1cc2ncc(C#N)c(Nc3ccc(OCc4cccc(F)c4)c(Cl)c3)c2cc1NC(=O)/C=C/CN(C)C [HKI-357]
- Population Apoptotic (%) [1]: 18%
- Population Fragmented Nuclei (%) [1]: 19%
- Population Healthy Nuclei (%) [1]: 59%
- Population Hoechst High Intensity Objects (%) [1]: 13%
- Population Membrane Permeable-Phenotype (%) [1]: 4%
- Population Mitochondria Different-Phenotype (%) [1]: 8%
- Population Mitotic Cells (%) [1]: 81%
- Population Normal (%) [1]: 86%
- Population Pyknosed Nuclei (%) [1]: 21%
- Population Tubulin-Different-Phenotype (%) [1]: 4%
- Total Cell Count [1]: 555
- Population Apoptotic (%) [2]: 10%
- Population Fragmented Nuclei (%) [2]: 7%
- Population Healthy Nuclei (%) [2]: 87%
- Population Hoechst High Intensity Objects (%) [2]: 1%
- Population Membrane Permeable-Phenotype (%) [2]: 1%
- Population Mitochondria Different-Phenotype (%) [2]: 10%
- Population Mitotic Cells (%) [2]: 89%
- Population Normal (%) [2]: 98%
- Population Pyknosed Nuclei (%) [2]: 5%
- Population Tubulin-Different-Phenotype (%) [2]: 7%
- Total Cell Count [2]: 1619
- Population Apoptotic (%) [3]: 31%
- Population Fragmented Nuclei (%) [3]: 13%
- Population Healthy Nuclei (%) [3]: 50%
- Population Hoechst High Intensity Objects (%) [3]: 10%
- Population Membrane Permeable-Phenotype (%) [3]: 19%
- Population Mitochondria Different-Phenotype (%) [3]: 16%
- Population Mitotic Cells (%) [3]: 68%
- Population Normal (%) [3]: 89%
- Population Pyknosed Nuclei (%) [3]: 35%
- Population Tubulin-Different-Phenotype (%) [3]: 61%
- Total Cell Count [3]: 591
- Population Apoptotic (%) [4]: 14%
- Population Fragmented Nuclei (%) [4]: 3%
- Population Healthy Nuclei (%) [4]: 83%
- Population Hoechst High Intensity Objects (%) [4]: 2%
- Population Membrane Permeable-Phenotype (%) [4]: 11%
- Population Mitochondria Different-Phenotype (%) [4]: 23%
- Population Mitotic Cells (%) [4]: 85%
- Population Normal (%) [4]: 97%
- Population Pyknosed Nuclei (%) [4]: 12%
- Population Tubulin-Different-Phenotype (%) [4]: 78%
- Total Cell Count [4]: 1328
- Population Apoptotic (%) [5]: 31%
- Population Fragmented Nuclei (%) [5]: 14%
- Population Healthy Nuclei (%) [5]: 74%
- Population Hoechst High Intensity Objects (%) [5]: 8%
- Population Membrane Permeable-Phenotype (%) [5]: 7%
- Population Mitochondria Different-Phenotype (%) [5]: 5%
- Population Mitotic Cells (%) [5]: 68%
- Population Normal (%) [5]: 91%
- Population Pyknosed Nuclei (%) [5]: 11%
- Population Tubulin-Different-Phenotype (%) [5]: 9%
- Total Cell Count [5]: 612
- Population Apoptotic (%) [6]: 4%
- Population Fragmented Nuclei (%) [6]: 26%
- Population Healthy Nuclei (%) [6]: 71%
- Population Hoechst High Intensity Objects (%) [6]: 2%
- Population Membrane Permeable-Phenotype (%) [6]: 4%
- Population Mitochondria Different-Phenotype (%) [6]: 2%
- Population Mitotic Cells (%) [6]: 96%
- Population Normal (%) [6]: 97%
- Population Pyknosed Nuclei (%) [6]: 1%
- Population Tubulin-Different-Phenotype (%) [6]: 8%
- Total Cell Count [6]: 2811
- Population Apoptotic (%) [7]: 28%
- Population Fragmented Nuclei (%) [7]: 12%
- Population Healthy Nuclei (%) [7]: 59%
- Population Hoechst High Intensity Objects (%) [7]: 8%
- Population Membrane Permeable-Phenotype (%) [7]: 10%
- Population Mitochondria Different-Phenotype (%) [7]: 17%
- Population Mitotic Cells (%) [7]: 71%
- Population Normal (%) [7]: 91%
- Population Pyknosed Nuclei (%) [7]: 28%
- Population Tubulin-Different-Phenotype (%) [7]: 72%
- Total Cell Count [7]: 592
- Population Apoptotic (%) [8]: 11%
- Population Fragmented Nuclei (%) [8]: 11%
- Population Healthy Nuclei (%) [8]: 81%
- Population Hoechst High Intensity Objects (%) [8]: 3%
- Population Membrane Permeable-Phenotype (%) [8]: 12%
- Population Mitochondria Different-Phenotype (%) [8]: 9%
- Population Mitotic Cells (%) [8]: 88%
- Population Normal (%) [8]: 96%
- Population Pyknosed Nuclei (%) [8]: 6%
- Population Tubulin-Different-Phenotype (%) [8]: 70%
- Total Cell Count [8]: 1894
